From ChEMBL document CHEMBL1121702, “A structure-activity relationship study of spirolactones. Contribution of the cyclopropane ring to antimineralocorticoid activity” (J Med Chem, 1981)

Columns and labels:
[1] = target: T1, Mineralocorticoid receptor (Rattus norvegicus) (UniProt P22199); assay: Displacement of [3H]aldosterone from mineralocorticoid receptor
T1 sequence (whole entry): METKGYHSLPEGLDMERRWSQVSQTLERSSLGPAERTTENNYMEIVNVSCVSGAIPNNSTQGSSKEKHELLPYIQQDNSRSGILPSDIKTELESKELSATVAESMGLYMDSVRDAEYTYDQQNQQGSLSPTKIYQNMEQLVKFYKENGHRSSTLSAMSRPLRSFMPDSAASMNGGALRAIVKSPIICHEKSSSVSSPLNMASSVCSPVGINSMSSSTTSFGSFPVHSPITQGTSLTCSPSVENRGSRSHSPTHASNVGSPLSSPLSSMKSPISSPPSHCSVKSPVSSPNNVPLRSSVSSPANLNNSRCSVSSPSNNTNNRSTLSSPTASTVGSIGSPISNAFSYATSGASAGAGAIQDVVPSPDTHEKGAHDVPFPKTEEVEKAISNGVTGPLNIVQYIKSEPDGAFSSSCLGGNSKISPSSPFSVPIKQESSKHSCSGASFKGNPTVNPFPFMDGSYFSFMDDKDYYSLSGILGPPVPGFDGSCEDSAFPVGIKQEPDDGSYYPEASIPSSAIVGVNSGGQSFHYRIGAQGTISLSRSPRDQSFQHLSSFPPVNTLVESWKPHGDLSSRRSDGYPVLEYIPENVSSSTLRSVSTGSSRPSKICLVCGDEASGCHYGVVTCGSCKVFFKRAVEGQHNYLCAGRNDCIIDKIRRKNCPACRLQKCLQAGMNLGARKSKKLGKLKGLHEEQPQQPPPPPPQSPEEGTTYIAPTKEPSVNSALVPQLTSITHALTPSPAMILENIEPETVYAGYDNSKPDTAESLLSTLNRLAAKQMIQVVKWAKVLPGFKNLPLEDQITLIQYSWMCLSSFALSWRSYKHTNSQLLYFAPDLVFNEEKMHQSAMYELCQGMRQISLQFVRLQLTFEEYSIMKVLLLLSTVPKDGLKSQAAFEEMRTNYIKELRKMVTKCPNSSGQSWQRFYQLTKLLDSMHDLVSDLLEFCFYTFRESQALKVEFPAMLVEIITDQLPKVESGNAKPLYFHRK
In short: (§1)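 Competition binding against [3H]aldosterone at the mineralocorticoid steroid-receptor complex. Each spirolactone competitor was tested at 8 × 10^-8 M, with unlabeled aldosterone at the same concentration as reference. Incubation ran 40 min at 25 °C. Labeled aldosterone still receptor-bound afterwards was measured, and binding affinity was expressed relative to aldosterone.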

[2] = target: T1, Mineralocorticoid receptor (Rattus norvegicus); assay: Ratio of [3H]aldosterone binding with 8*10e-8 M aldosterone to [3H]aldosterone binding with 8*10e-8 M competitor at Mineralocorticoid receptor; in short: as §1

Row | SMILES | Binding [1] [%] | Relative binding affinity [2]
1 | CC12CCC(=O)C=C1[C@@H]1C[C@@H]1C1C2CCC2(C)C1CCC21CCC(=O)O1 (some centres undefined) | 31.7 | 0.25
2 | C[C@]12CCC(=O)C=C1C=C[C@@H]1[C@@H]2CC[C@@]2(C)[C@H]1CC[C@@]21CCC(=O)O1 | 60 | 0.13
3 | CC12C=CC(=O)C=C1[C@H]1C[C@H]1C1C2CCC2(C)C1CCC21CCC(=O)O1 (some centres undefined) | 53 | 0.15
4 | CC12C(=CC(=O)C3CC31)[C@@H]1C[C@@H]1C1C2CCC2(C)C1CCC21CCC(=O)O1 (some centres undefined) | 55 | 0.14
5 | CC12C=CC(=O)C=C1[C@H]1CC1C1C2CCC2(C)C1CCC21CCC(=O)O1 (some centres undefined) | 77 | 0.1
6 | CC12C=CC(=O)C=C1C=CC1C2CCC2(C)C1CCC21CCC(=O)O1 (centres undefined) | 76.6 | 0.1
7 | CC12C(=CC(=O)C3CC31)[C@H]1CC1C1C2CCC2(C)C1CCC21CCC(=O)O1 (some centres undefined) | 77.6 | 0.1

Further lines, results first:

Row | Binding [1] [%] | Relative binding affinity [2] | SMILES
8 | 36 | 0.22 | C[C@]12CCC(=O)C=C1CC[C@@H]1[C@@H]2CC[C@@]2(C)[C@H]1CC[C@@]21CCC(=O)O1
9 | 53.5 | 0.15 | C[C@]12C=CC(=O)C=C1CCC1C2CC[C@@]2(C)C1CC[C@@]21CCC(=O)O1 (some centres undefined)
10 | 7.8 | 1 | C[C@]12CCC(=O)C=C1CC[C@@H]1[C@@H]2[C@@H](O)C[C@]2(C=O)[C@@H](C(=O)CO)CC[C@@H]12
11 | 66 | 0.12 | CC12CCC(=O)C=C1[C@H]1C[C@H]1C1C2CCC2(C)C1CCC21CCC(=O)O1 (some centres undefined)
12 | 32.2 | 0.24 | CC(=O)S[C@@H]1CC2=CC(=O)CC[C@]2(C)[C@H]2CC[C@@]3(C)[C@@H](CC[C@@]34CCC(=O)O4)[C@H]12
